One experiment deals with SK-OV-3. In words: Cytotoxicity against human SKOV3 cells after 48 hrs by SRB assay. It is filed as functional. The conditions noted are these: SK-OV-3, 48 h. A digest of the protocol: (§1)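 Cells in 5% FBS/RPMI1640 with 1% gentamicin, plated and grown 24 h, then given serial compound dilutions for 48 h. Fixed with trichloroacetic acid, stained with sulforhodamine B, read by optical density.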

In another experiment the test system is DU-145. In words: Cytotoxicity against human DU145 cells after 48 hrs by SRB assay. The settings on record: DU-145, 48 h. The class given is functional. A digest of the protocol:
as §1
Background: Sulforhodamine B stains cellular protein and so reports cell mass.

Experiment [1] can be described thus: Inhibition of bovine brain tubulin polymerization after 20 mins by turbidimetric analysis. On the set-up: species or system Bos taurus. A digest of the protocol: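 Bovine brain tubulin 10 µM (1 mg/mL) in 0.8 M monosodium glutamate pH 6.6, 4% DMSO, with varying compound, preincubated 15 min at 30 °C. Chilled, GTP added to 0.4 mM, then temperature jumped 0→30 °C. Turbidity followed at 350 nm for 30 min.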

Another experiment concerns NCI-H460. Description: Cytotoxicity against human NCI-H460 cells after 48 hrs by SRB assay. It is filed as functional. The conditions noted are these: NCI-H460, 48 h. The method in brief:
as §1

Experiment [2] concerns the target T1, Tubulin (Homo sapiens) (UniProt P68371+Q9H4B7+P0DPH7+P68366+Q13509+Q71U36+P04350+Q3ZCM7+P07437+P68363+Q9BQE3+Q6PEY2+Q13885+Q9BVA1+Q9BUF5). Description: Displacement of [3H]colchicine from tubulin (unknown origin) at 5 uM after 10 mins by scintillation counting analysis. It is filed as protein-complex assay. The method in brief:
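Mixtures: 1.0 µM tubulin, 5.0 µM [3H]colchicine, 5% DMSO, inhibitor 5.0 µM, with 1.0 M monosodium glutamate pH 6.6, 0.5 mg/mL BSA, 0.1 M glucose-1-phosphate, 1.0 mM MgCl2, 1.0 mM GTP. 10 min at 37 °C, stopped with ice-cold water, filtered on DEAE-cellulose, scintillation counted. Percent inhibition versus no-inhibitor control.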

In experiment [3] the target is T1, Tubulin (Homo sapiens). In words: Displacement of [3H]colchicine from tubulin (unknown origin) at 1 uM after 10 mins by scintillation counting analysis. The class given is protein-complex assay. The method in brief:
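Tubulin 1.0 µM incubated 10 min at 37 °C with 5.0 µM [3H]colchicine, 5% (v/v) DMSO and inhibitor at 1.0 µM, in 1.0 M monosodium glutamate pH 6.6, 0.5 mg/mL BSA, 0.1 M glucose-1-phosphate, 1.0 mM MgCl2, 1.0 mM GTP. Stopped with ice-cold water, DEAE-cellulose filter stacks, scintillation counting next day; percent inhibition versus no-inhibitor control.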
Background: Displacement assays read how much labelled ligand stays bound in the presence of the test substance.

The structures appear in SMILES notation. Where only a bound is given, the exact number is not on record here.

With `COc1ccc(-c2[nH]c3cc(OC)c(OC)c(OC)c3c2C(=O)c2cc(OC)c(OC)c(OC)c2)cc1O`, the GI50 (as a rule, the concentration giving 50% growth inhibition) with SK-OV-3 is 25.1 µM; in the experiment with DU-145, 28.3 µM; in the experiment with NCI-H460 it was 41.8 µM. Further, in experiment [1], the IC50 (usually the point on the concentration scale where inhibition reaches its midpoint) was > 20 µM.

Regarding `COc1ccc2c(C(=O)c3ccc(F)cc3)c(-c3ccc(OC)c(O)c3)[nH]c2c1`, the results for the GI50 in the experiment with SK-OV-3, in the experiment on DU-145 and with NCI-H460 were 15 µM, 10 µM and 49.6 µM, respectively. In addition, the IC50 in experiment [1] was > 20 µM.

Consider `COc1ccc(-c2[nH]c3cc(O)ccc3c2C(=O)c2cc(OC)c(OC)c(OC)c2)cc1O`, for which the GI50 with SK-OV-3 stood at 2.17 µM; in the experiment with DU-145, 3.4 µM; in the experiment on NCI-H460, 2.91 µM. For the same compound, in experiment [1], the IC50 was > 20 µM.

`COc1ccc2c(C(=O)c3cccc(OC(F)(F)F)c3)c(-c3ccc(OC)c(O)c3)[nH]c2c1`: the inhibition – broadly, the drop in the measured response relative to a control, in per cent – on Tubulin (Homo sapiens) [2] amounted to 19%. For the same compound, the GI50 with SK-OV-3 was 0.283 µM; in the experiment on DU-145 it was 2.99 µM; with NCI-H460, 3.57 µM. This compound also displayed an IC50 in experiment [1] of 3.7 µM.

Take `COc1ccc2c(C(=O)c3ccc(OC(F)(F)F)cc3)c(-c3ccc(OC)c(O)c3)[nH]c2c1`: the GI50 with SK-OV-3 was found to be 3.05 µM; in the experiment with DU-145 it was 3.21 µM; with NCI-H460, 2.35 µM. Also, in experiment [1], the 50% inhibitory concentration (IC50) is > 20 µM.

`COc1ccc2c(C(=O)c3cc(F)c(F)c(F)c3)c(-c3ccc(OC)c(O)c3)[nH]c2c1` had an inhibition on Tubulin (Homo sapiens) [2] of 26%. For the same compound, the GI50 was 19.8 µM in the experiment with SK-OV-3, 10 µM in the experiment with DU-145 and 5.54 µM in the experiment on NCI-H460. In addition, half-maximal inhibition in experiment [1] (IC50) required 7.5 µM.

For `COc1ccc2c(C(=O)c3cccc([N+](=O)[O-])c3)c(-c3ccc(OC)c(O)c3)[nH]c2c1`, the inhibition at Tubulin (Homo sapiens) [2] was 21%. Besides, the values for the GI50 in the experiment on SK-OV-3, in the experiment on DU-145 and with NCI-H460 were 2.65 µM, 7.11 µM and 15.7 µM, respectively. In addition, the IC50 in experiment [1] came out at 19 µM.

Turning to `COc1ccc(/C=C\c2cc(OC)c(OC)c(OC)c2)cc1O` [COMBRETASTATIN A4], the GI50 in the experiment with SK-OV-3 stood at 0.00533 µM; in the experiment on DU-145, 0.00484 µM; in the experiment on NCI-H460, 0.00449 µM.

For `COc1ccc2c(C(=O)c3cc([N+](=O)[O-])cc([N+](=O)[O-])c3)c(-c3ccc(OC)c(O)c3)[nH]c2c1`, the GI50 in the experiment on SK-OV-3 came out at 4.35 µM; in the experiment with DU-145, 5.52 µM; with NCI-H460 it was 4.08 µM. The half-maximal inhibitory concentration (IC50) in experiment [1] is > 20 µM.

On to `COc1ccc(-c2[nH]c3c(O)c(OC)ccc3c2C(=O)c2cc(OC)c(OC)c(OC)c2)cc1`, for which the figures for the inhibition at Tubulin (Homo sapiens) [3] and at Tubulin (Homo sapiens) [2] were 51% and 85%, respectively. Further, the GI50 in the experiment on SK-OV-3 was 0.264 µM; in the experiment with DU-145, 0.309 µM; in the experiment on NCI-H460, 0.177 µM. Moreover, the IC50 in experiment [1] was found to be 1 µM.

As for `COc1ccc(-c2[nH]c3c(OC)c(OC)ccc3c2C(=O)c2cc(OC)c(OC)c(OC)c2)cc1O`, the inhibition on Tubulin (Homo sapiens) [3] was 31%; on Tubulin (Homo sapiens) [2], 67%. The values for the GI50 in the experiment on SK-OV-3, in the experiment on DU-145 and in the experiment on NCI-H460 were 0.0119 µM, 0.0181 µM and 0.992 µM, respectively. Also, in experiment [1], the IC50 was determined as 1.1 µM.

Take `COc1ccc2c(C(=O)c3ccc([N+](=O)[O-])cc3)c(-c3ccc(OC)c(O)c3)[nH]c2c1`: the GI50 in the experiment on SK-OV-3 is 21.1 µM; in the experiment on DU-145, 8.16 µM; in the experiment with NCI-H460, 16.8 µM. Besides, the IC50 in experiment [1] was > 20 µM.

Turning to `COc1ccc2c(C(=O)c3cc(C(F)(F)F)cc(C(F)(F)F)c3)c(-c3ccc(OC)c(O)c3)[nH]c2c1`, the inhibition at Tubulin (Homo sapiens) [2] is 26%. The GI50 with SK-OV-3 stood at 1.45 µM; in the experiment on DU-145, 3.01 µM; in the experiment on NCI-H460, 2.86 µM. Moreover, half-maximal inhibition in experiment [1] (IC50) required 3.1 µM.

For the origin of these results see ChEMBL document CHEMBL2440086 (Bioorg Med Chem, 2013).
